Data: ChEMBL document CHEMBL4330056, “Synthesis and Cytotoxic and Antiviral Profiling of Pyrrolo- and Furo-Fused 7-Deazapurine Ribonucleosides” (J Med Chem, 2018)
Active and inactive are the calls of the source. No cut-off for these calls is given here.

Assays:
[1] = test system: Hepatitis C virus; assay: Antiviral activity against Hepatitis C virus genotype 1b infected in human Huh-luc replicon cells after 3 days by luciferase assay; type: functional, organism-based, Hepacivirus hominis; details: subtype 1b, 72 h
[2] = test system: Hepatitis C virus; assay: Antiviral activity against Hepatitis C virus genotype 2a infected in human Huh-luc replicon cells after 3 days by luciferase assay; type: functional, organism-based, Hepacivirus hominis; details: subtype 2a, 72 h
[3] = test system: BJ; assay: Antiproliferative activity against human BJ cells after 3 days by MTS assay; details: 72 h
[4] = test system: MRC5; assay: Antiproliferative activity against human MRC5 cells after 3 days by MTS assay; details: MRC5, 72 h
[5] = test system: A549; assay: Antiproliferative activity against human A549 cells after 3 days by MTS assay; type: functional, cell-based; details: A549, 72 h
[6] = Antiproliferative activity against human CEM-DNR-bulk cells after 3 days by MTS assay; details: 72 h
[7] = test system: HCT-116; assay: Antiproliferative activity against human HCT116 cells after 3 days by MTS assay; type: functional, cell-based; details: HCT-116, 72 h
[8] = test system: HCT-116; assay: Antiproliferative activity against p53 gene knocked out human HCT116 cells after 3 days by MTS assay; type: functional, cell-based; details: HCT-116, 72 h
[9] = test system: K562; assay: Antiproliferative activity against human K562 cells after 3 days by MTS assay; type: functional, cell-based; details: K562, 72 h
[10] = Antiproliferative activity against human K562-TAX cells after 3 days by MTS assay; type: functional, cell-based; details: 72 h
[11] = test system: U2OS; assay: Antiproliferative activity against human U2OS cells after 3 days by MTS assay; type: functional, cell-based; details: 72 h
[12] = test system: HL-60; assay: Antiproliferative activity against human HL60 cells after 72 hrs by XTT assay; type: functional, cell-based; details: HL-60, 72 h
[13] = test system: HepG2; assay: Antiproliferative activity against human HepG2 cells after 72 hrs by XTT assay; type: functional, cell-based; details: HepG2, 72 h
[14] = test system: HeLa S3; assay: Antiproliferative activity against human HeLaS3 cells after 72 hrs by XTT assay; type: functional, cell-based; details: HeLa S3, 72 h
[15] = test system: CCRF-CEM; assay: Induction of cell cycle arrest in human CCRF-CEM cells assessed as accumulation at subG1 phase at IC50 concentration after 24 hrs by propidium iodide-staining based flow cytometry (reference value: 3.45%); type: functional
[16] = test system: CCRF-CEM; assay: Induction of cell cycle arrest in human CCRF-CEM cells assessed as accumulation at subG1 phase at 5 times IC50 concentration after 24 hrs by propidium iodide-staining based flow cytometry (reference value: 3.45%); type: functional
[17] = test system: CCRF-CEM; assay: Induction of cell cycle arrest in human CCRF-CEM cells assessed as accumulation at G0/G1 phase at IC50 concentration after 24 hrs by propidium iodide-staining based flow cytometry (reference value: 39.70%); type: functional
[18] = test system: CCRF-CEM; assay: Induction of cell cycle arrest in human CCRF-CEM cells assessed as accumulation at G0/G1 phase at 5 times IC50 concentration after 24 hrs by propidium iodide-staining based flow cytometry (reference value: 39.70%); type: functional
[19] = test system: CCRF-CEM; assay: Induction of cell cycle arrest in human CCRF-CEM cells assessed as accumulation at S phase at IC50 concentration after 24 hrs by propidium iodide-staining based flow cytometry (reference value: 41.08%); type: functional
[20] = test system: CCRF-CEM; assay: Induction of cell cycle arrest in human CCRF-CEM cells assessed as accumulation at G2/M phase at 5 times IC50 concentration after 24 hrs by propidium iodide-staining based flow cytometry (reference value: 19.22%); type: functional
[21] = test system: CCRF-CEM; assay: Inhibition of DNA synthesis in human CCRF-CEM cells assessed as DNA synthesis level at IC50 concentration after 24 hrs by BrdU incorporation assay (reference value: 43.39%); type: functional; set-up: scale not given: the % may be the effect or the level left
[22] = test system: CCRF-CEM; assay: Inhibition of DNA synthesis in human CCRF-CEM cells assessed as DNA synthesis level at 5 times IC50 concentration after 24 hrs by BrdU incorporation assay (reference value: 43.39%); type: functional; set-up: scale not given: the % may be the effect or the level left
[23] = test system: CCRF-CEM; assay: Inhibition of RNA synthesis in human CCRF-CEM cells assessed as RNA synthesis level at IC50 concentration after 24 hrs by BrU incorporation assay (reference value: 49.89%); type: functional; set-up: scale not given: the % may be the effect or the level left
[24] = test system: CCRF-CEM; assay: Inhibition of RNA synthesis in human CCRF-CEM cells assessed as RNA synthesis level at 5 times IC50 concentration after 24 hrs by BrU incorporation assay (reference value: 49.89%); type: functional; set-up: scale not given: the % may be the effect or the level left
[25] = target: T1, Adenosine kinase (Homo sapiens, UniProt P55263); assay: Substrate activity at recombinant human ADK assessed as compound phosphorylation at 50 uM after 20 mins in presence of [3H]-adenosine by UPLC; type: ADME
T1 sequence (P55263 whole entry): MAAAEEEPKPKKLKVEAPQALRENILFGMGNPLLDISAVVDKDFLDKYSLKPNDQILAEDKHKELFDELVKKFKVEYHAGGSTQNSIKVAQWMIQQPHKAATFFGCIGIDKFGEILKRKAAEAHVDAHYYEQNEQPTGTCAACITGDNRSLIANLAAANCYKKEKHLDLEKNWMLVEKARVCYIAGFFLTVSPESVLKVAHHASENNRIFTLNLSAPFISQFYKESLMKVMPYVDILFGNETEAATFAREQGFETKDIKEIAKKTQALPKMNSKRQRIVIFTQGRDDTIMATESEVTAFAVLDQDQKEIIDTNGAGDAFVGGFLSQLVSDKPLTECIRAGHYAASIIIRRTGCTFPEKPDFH

[26] = target: T1, Adenosine kinase; assay: Inhibition of recombinant human ADK using [3H]-adenosine as substrate after 20 mins by TLC scanner-based analysis relative to control
In short: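 ADK inhibition: 50 μM adenosine substrate with 10 μM test compound and 97 ng enzyme, 20 min at 37 °C.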

[27] = Chemical stability of the compound assessed as compound remaining after 15 mins relative to control; type: physicochemical; details: read-out: Stability
[28] = Chemical stability of the compound assessed as compound remaining after 30 mins relative to control; type: physicochemical; details: read-out: Stability
[29] = Chemical stability of the compound assessed as compound remaining after 60 mins relative to control; type: physicochemical; details: read-out: Stability
[30] = Chemical stability of the compound assessed as compound remaining after 120 mins relative to control; type: physicochemical; details: read-out: Stability
[31] = Stability in human plasma assessed as compound remaining at 3.3 umol/L after 15 mins by RF-MS analysis relative to control; type: ADME, cell-free; details: read-out: Stability
[32] = Stability in human plasma assessed as compound remaining at 3.3 umol/L after 30 mins by RF-MS analysis relative to control; type: ADME, cell-free; details: read-out: Stability
[33] = Stability in human plasma assessed as compound remaining at 3.3 umol/L after 60 mins by RF-MS analysis relative to control; type: ADME, cell-free; details: read-out: Stability
[34] = Metabolic stability in human liver microsomes assessed as compound remaining at 5 umol/L after 15 mins relative to control; type: ADME, Microsome; details: read-out: Stability
In short: (§1)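 Human microsomal fraction; percent compound remaining over time.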

[35] = Metabolic stability in human liver microsomes assessed as compound remaining at 5 umol/L after 30 mins relative to control; type: ADME, Microsome; details: read-out: Stability; in short: as §1
[36] = Metabolic stability in human liver microsomes assessed as compound remaining at 5 umol/L after 60 mins relative to control; type: ADME, Microsome; details: read-out: Stability; in short: as §1
[37] = Protein binding in human plasma; type: ADME, cell-free; details: read-out: PPB (converted)
[38] = Effective permeability of the compound at 20 umol/L by PAMPA; type: ADME; details: 20 µM
[39] = test system: Influenza A virus; assay: Antiviral activity against Influenza A virus (A/Mexico/4108/2009(H1N1)) infected in MDCK cells assessed as inhibited virus-induced cytopathic effect incubated for 2 days by XTT assay; type: functional, organism-based
[40] = test system: Human orthopneumovirus; assay: Antiviral activity against Human respiratory syncytial virus A2 infected in Hep2 cells assessed as reduction in virus-induced cytopathic effect incubated for 4 days by CellTiter-Glo viability reagent based assay; type: functional, organism-based
[41] = test system: Coxsackievirus B3; assay: Antiviral activity against Human coxsackie B3 Nancy infected in human HeLa cells assessed as inhibited virus-induced cytopathic effect incubated for 2 days by XTT assay; type: functional, organism-based
[42] = test system: Human alphaherpesvirus 1; assay: Antiviral activity against human herpesvirus 1 HF infected in African green monkey Vero cells assessed as inhibited virus-induced cytopathic effect incubated for 3 days by XTT assay; type: functional, organism-based
[43] = test system: dengue virus type 2; assay: Antiviral activity against Dengue virus 2 Thailand/16681/84 infected in African green monkey Vero cells assessed as inhibition of virus replication incubated for 3 days by fluorescence microscopy; type: functional, organism-based

**Q.** For `Cc1ncnc2c1c1occc1n2[C@@H]1O[C@H](CO)[C@@H](O)[C@H]1O`, which EC50 [1] is on record?
**A.** 0.28 µM

**Q.** What about the EC50 [2] of the same compound?
**A.** 0.24 µM

**Q.** What about the IC50 [3] of the same compound?
**A.** 7.73 µM

**Q.** What about the IC50 [4] of the same compound?
**A.** > 50 µM

**Q.** What about the IC50 [5] of the same compound?
**A.** 3.19 µM

**Q.** What about the IC50 [6] of the same compound?
**A.** > 50 µM

**Q.** And the IC50 [7]?
**A.** 0.45 µM

**Q.** And the IC50 [8]?
**A.** 0.45 µM

**Q.** And the IC50 [9]?
**A.** 0.41 µM

**Q.** And the IC50 [10]?
**A.** 6.93 µM

**Q.** What about the IC50 [11] of the same compound?
**A.** 0.57 µM

**Q.** What about the IC50 [12] of the same compound?
**A.** 1.2 µM

**Q.** And the IC50 [13]?
**A.** 2.12 µM

**Q.** And the IC50 [14]?
**A.** 2.21 µM

**Q.** What about the Activity [15] of the same compound?
**A.** 7.62%

**Q.** And the Activity [16]?
**A.** 20.53%

**Q.** And the Activity [17]?
**A.** 44.57%

**Q.** What about the Activity [18] of the same compound?
**A.** 36.83%

**Q.** What about the Activity [19] of the same compound?
**A.** 39.31%

**Q.** What about the Activity [20] of the same compound?
**A.** 13.52%

**Q.** And the Activity [21]?
**A.** 38.11%

**Q.** What about the Activity [22] of the same compound?
**A.** 38.88%

**Q.** What about the Activity [23] of the same compound?
**A.** 21.63%

**Q.** What about the Activity [24] of the same compound?
**A.** 0.61%

**Q.** What about the Activity [25] of the same compound?
**A.** 48%

**Q.** What about the IC50 [26] of the same compound?
**A.** > 10 µM

**Q.** What about the remaining at 0.25 h [27] of the same compound?
**A.** 99%

**Q.** And the remaining at 0.5 h [28]?
**A.** 99%

**Q.** And the remaining at 1 h [29]?
**A.** 99%

**Q.** And the remaining at 2 h [30]?
**A.** 96%

**Q.** And the remaining at 0.25 h, 3.3 µM [31]?
**A.** 99%

**Q.** And the remaining at 0.5 h, 3.3 µM [32]?
**A.** 99%

**Q.** And the remaining at 1 h, 3.3 µM [33]?
**A.** 98%

**Q.** And the remaining at 0.25 h, 5 µM [34]?
**A.** 100%

**Q.** What about the remaining at 0.5 h, 5 µM [35] of the same compound?
**A.** 99%

**Q.** And the remaining at 1 h, 5 µM [36]?
**A.** 98%

**Q.** And the fraction unbound [37]?
**A.** 0.41

**Q.** What about the “log(permeability)” value [38] of the same compound?
**A.** -6.88

**Q.** And the Activity [39]?
**A.** inactive

**Q.** And the Activity [40]?
**A.** inactive

**Q.** And the Activity [41]?
**A.** inactive

**Q.** What about the Activity [42] of the same compound?
**A.** inactive

**Q.** What about the Activity [43] of the same compound?
**A.** inactive
